From ChEMBL document CHEMBL1158096, “Cytotoxic triterpenoids from the leaves of Microtropis fokienensis” (J Nat Prod, 2006) come the findings set out here.

One assay relates to HepG2. Description: (§1) Cytotoxicity against human Hep G2 cells after 3 days by MTT method. The assay is classed as functional, cell-based. The gist of the method: (§2)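 Freshly trypsinized cells seeded at 5000-10 000 per well; compounds added from DMSO stocks. After 3 days in culture, attached cells incubated with MTT ([…], 1 h), solubilized in DMSO, absorbance read at 550 nm. IC50 = concentration reducing cell growth by 50%. Mean of two to three separate experiments, each in triplicate.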
(In general: Formazan colour is commonly taken as a measure of viable cells.)

In a further assay the test system is MDA-MB-231. Description: Cytotoxicity against human MDA-MB-231 cells after 3 days by MTT method. The assay is classed as functional, cell-based. In outline:
as §2

A further assay has as its system A549. The assay is described as follows: Cytotoxicity against human A549 cells after 3 days by MTT method. It counts as functional, cell-based. The gist of the method:
as §2

The next assay has as its system Hep 3B2. Description: (§3) Cytotoxicity against human Hep3B cells after 3 days by MTT method. The assay is classed as functional, cell-based. In outline: as §2
For a further assay, the system named is MCF7. Description: Cytotoxicity against human MCF7 cells after 3 days by MTT method. The assay is classed as functional, cell-based. In outline: as §2
The nature of assay [1]: as §1. The assay is classed as functional, cell-based. The note with it: HepG2, 72 h. In outline: as §2
Assay [2] can be described thus: as §3. It counts as functional, cell-based, Hep 3B2. The settings on record: 72 h. The gist of the method: as §2

Molecules are shown by their SMILES. ≈ marks a conversion by molar mass, not a printed value. Calls of active or inactive are those of the source. The calls are words filed in the database; no cut-off is given here.

What is called IC50 is the concentration that inhibits the measured activity by half. Low readings indicate inhibition by little substance, high ones a need for much substance.

In the case of `Oc1cc(O)c2c(c1)O[C@H](c1ccc(O)c(O)c1)[C@H](O)C2`, the outcome with HepG2, with MDA-MB-231, with A549, with Hep 3B2 and in the assay with MCF7 was inactive.
As for `C[C@H]1[C@H](C)CC[C@@]23CC[C@@]4(C)[C@]5(C)CC[C@@H]6[C@](C)(CC[C@H](O)[C@@]6(C)CO)[C@H]5CC(=O)[C@]4(OC2)[C@H]13` [MICROFOKIENOXANE C], the values for the IC50 in assay [1] and in assay [2] were 3.8 µg/mL (≈ 8.04 µM) and 4.5 µg/mL (≈ 9.52 µM), respectively. Moreover, the outcome in the assay with MDA-MB-231, in the assay on A549 and in the assay on MCF7 was inactive.
With `C[C@H]1[C@H](C)CC[C@@]23CC[C@]4(C)[C@@](C=C[C@@H]5[C@@]6(C)CC[C@H](O)C(C)(C)[C@@H]6CC[C@]54C)(OC2)[C@H]13`, the result in the assay with HepG2, in the assay on MDA-MB-231, in the assay on A549, with Hep 3B2 and with MCF7 was inactive.
On to `C=C(CO)[C@@H]1CC[C@]2(C)CC[C@]3(C)[C@H](CC[C@@H]4[C@@]5(C)CC[C@H](O)C(C)(C)[C@@H]5CC[C@]43C)[C@@H]12`, for which the outcome in the assay with HepG2, in the assay on MDA-MB-231, in the assay on A549, in the assay on Hep 3B2 and with MCF7 was inactive.
As to `COC(=O)/C=C/c1ccc(O)cc1`, the outcome with HepG2, in the assay with MDA-MB-231, in the assay with A549, in the assay on Hep 3B2 and in the assay on MCF7 was inactive.
As for `CC1(C)C(=O)CC[C@]2(C)[C@H]3C=C[C@]45OC[C@@]6(CC[C@](C)(CO)C[C@H]64)CC[C@@]5(C)[C@]3(C)CC[C@@H]12`, the result in the assay with HepG2, in the assay on MDA-MB-231, in the assay with A549, in the assay on Hep 3B2 and in the assay with MCF7 was inactive.
`C[C@H]1[C@H](C)CC[C@@]23CC[C@]4(C)[C@@](C=C[C@@H]5[C@@]6(C)CC[C@H](O)[C@@](C)(CO)[C@@H]6CC[C@]54C)(OC2)[C@H]13`: the outcome in the assay on HepG2, with MDA-MB-231, in the assay on A549, in the assay with Hep 3B2 and in the assay with MCF7 was inactive.
In assay [1], `CO[C@@H]1C=C2[C@@H]3[C@@H](C)[C@H](C)CC[C@]3(CO)CC[C@@]2(C)[C@]2(C)CC[C@H]3C(C)(C)[C@@H](O)CC[C@]3(C)[C@@H]12` yielded an IC50 of 4.6 µg/mL (≈ 9.73 µM). In addition, the result in the assay on MDA-MB-231, in the assay on A549, in the assay with Hep 3B2 and with MCF7 was inactive.
With `CC1(C)CC[C@@]23CC[C@]4(C)[C@@](C=C[C@@H]5[C@@]6(C)CC[C@H](O)C(C)(C)[C@@H]6CC[C@]54C)(OC2)[C@@H]3C1`, the outcome in the assay on HepG2, with MDA-MB-231, with A549, with Hep 3B2 and with MCF7 was inactive.
For `O=c1c(O)c(-c2ccc(O)cc2)oc2cc(O)cc(O)c12`, the result with HepG2, in the assay with MDA-MB-231, in the assay with A549, in the assay on Hep 3B2 and in the assay with MCF7 was inactive.
For the compound `C[C@H]1[C@H](C)CC[C@]2(CO)CC[C@]3(C)C(=CC[C@@H]4[C@@]5(C)CC[C@H](O)C(C)(C)[C@@H]5CC[C@]43C)[C@H]12`, the result with HepG2, with MDA-MB-231, in the assay on A549, in the assay on Hep 3B2 and in the assay with MCF7 was inactive.
As to `C[C@H]1[C@H](C)CC[C@]23CO[C@@]4(C=C[C@@H]5[C@@]6(C)CC[C@H](O)C(C)(C)[C@@H]6CC[C@@]5(C)[C@]4(C)C[C@@H]2O)[C@H]13`, the result in the assay on HepG2, in the assay on MDA-MB-231, in the assay on A549, in the assay on Hep 3B2 and in the assay on MCF7 was inactive.
As for `CO[C@@H]1C=C2[C@@H]3[C@@H](C)[C@H](C)CC[C@]3(C)CC[C@@]2(C)[C@]2(C)CC[C@H]3C(C)(C)[C@@H](O)CC[C@]3(C)[C@@H]12`, the outcome with HepG2, in the assay with MDA-MB-231, in the assay with A549, in the assay on Hep 3B2 and with MCF7 was inactive.
As to `C=C(CO)[C@@H]1CC[C@]2(CO)CC[C@]3(C)[C@H](CC[C@@H]4[C@@]5(C)CC[C@H](O)C(C)(C)[C@@H]5CC[C@]43C)[C@@H]12`, the outcome in the assay with HepG2, with MDA-MB-231, in the assay on A549, with Hep 3B2 and in the assay on MCF7 was inactive.
